This is a sample that favours compounds with a hit; in the whole collection about 3.2% have one here.
PfHsp90 yeast 2: growth inhibition of PfHsp90-expressing yeast, primary screen, antimalarial PfHsp90 inhibitor project, S. cerevisiae, BacTiter-Glo luminescence, single point, set 2. 0.32% of 310,000 active. inhibition, % at 9.4 µM. AID 504621, 2011. BacTiter-Glo ATP, 48 h; yeast lacking PDR1 and PDR3 efflux regulators;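 active = every replicate shows inhibition above about 80%, whatever the replicate mean, limit read from the data; inconclusive = mean inhibition reaches the set limit but some replicate falls short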;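 also: 0% = DMSO neutral controls and 100% = 20 µM radicicol positive controls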
Cneo AK release: Cryptococcus neoformans cell lysis inducers, primary screen, AK release luminescence, single concentration | C. neoformans lysis, adenylate kinase release luminescence, 4 h; normalised: neutral wells 0, clomiphene wells 100 | lysis activity, % at 15 µM | 0.2% of 360,000 active | AID 651654, 2012;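 active = mean lysis activity across replicates of at least 80%, whatever share of replicates individually reach that level; inactive = mean lysis activity below 80%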
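Material – log-phase Cryptococcus neoformans yeast cells · Input – 5 × 10^6 yeast cells/mL · Medium – fresh YPD growth medium · Doses – single compound concentration per well · Timing – static 4 h at 37 °C with compound, 1 h detection · Detection – adenylate kinase release luminescence · Read-out – signal increase indicating cell lysis · Control set – Clomiphene as positive lysis control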
Ecoli rRNA inh: reduced GFP signal of wild-type E. coli, primary screen, bacterial rRNA inhibitor project, GFP/RFP fluorescence, OD600, single point | E. coli WT GFP vs humanized-ribosome RFP mutants, 24 h; hits give low values; DMSO median 0, no signal -100 | GFP signal change (wild-type ribosome), % (concentration not given with the values) | 1.6% of 350,000 active;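 active = significant combined selectivity score with lowered wild-type GFP, culture density cut under 30%, mutant RFP and density less affected; inactive = any of these conditions unmet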
MLL AF4-AF9 inh: inhibitors of AF4 peptide binding to AF9, primary screen, biochemical, AlphaScreen, biotin-AF4 peptide, FLAG-AF9, single point; inhibition, % at 10 µM; 0.47% of 350,000 active;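 active = every replicate reaching a set inhibition limit, whatever the replicate mean, cut at about 25% in these data; inconclusive = mean inhibition reaches that limit but some replicates miss it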;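 also: 0% = plate neutral control median and 100% = total signal loss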
Target sequence (P42568 whole entry, looked up): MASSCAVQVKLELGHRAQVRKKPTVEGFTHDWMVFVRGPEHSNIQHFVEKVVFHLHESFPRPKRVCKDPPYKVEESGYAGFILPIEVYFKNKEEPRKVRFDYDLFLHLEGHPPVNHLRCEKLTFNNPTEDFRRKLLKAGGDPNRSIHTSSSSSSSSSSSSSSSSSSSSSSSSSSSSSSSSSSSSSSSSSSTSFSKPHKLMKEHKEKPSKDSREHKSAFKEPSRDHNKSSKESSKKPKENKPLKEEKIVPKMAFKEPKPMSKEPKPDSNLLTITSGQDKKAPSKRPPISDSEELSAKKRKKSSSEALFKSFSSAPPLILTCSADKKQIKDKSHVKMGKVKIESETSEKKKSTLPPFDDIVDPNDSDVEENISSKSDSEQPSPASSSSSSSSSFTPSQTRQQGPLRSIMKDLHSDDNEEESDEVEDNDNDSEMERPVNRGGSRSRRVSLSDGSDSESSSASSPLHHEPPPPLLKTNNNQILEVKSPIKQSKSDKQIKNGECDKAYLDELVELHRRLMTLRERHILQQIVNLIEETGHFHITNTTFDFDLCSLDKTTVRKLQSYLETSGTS
DENV2 CPE: inhibitors of DENV2 cytopathic effect, primary screen, cell-based, plate reader, single concentration. DENV2-infected cells, cytopathic effect rescue. CPE inhibition, % at 9.99 µM. 1.7% of 350,000 active; in the data active = CPE inhibition above about 20%, passing the limit was not always enough; inconclusive = no clear call, values can overlap the other calls; tested in BHK-21 cells;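 also: 0% = median of neutral control wells and 100% = median of positive control wells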
S100A4 MyoIIA: inhibitors of S100A4-myosin IIA peptide binding, primary screen, biochemical, fluorescence polarization, TAMRA-MyoIIA peptide; Protein S100-A4 (Homo sapiens), P26447; inhibition, % at 10.7 µM; 0.14% of 360,000 active; AID 652163, 2013;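 active = mean inhibition of at least 70% across replicates, with every replicate also reaching that level; inconclusive = mean inhibition reaches 70% but some replicates fall short; inactive = mean inhibition below 70%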
Target sequence (P26447 whole entry, looked up): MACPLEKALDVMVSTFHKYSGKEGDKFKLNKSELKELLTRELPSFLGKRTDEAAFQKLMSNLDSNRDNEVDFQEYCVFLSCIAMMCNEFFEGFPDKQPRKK
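Material: S100A4 monomer (human). Medium: Calcium-containing HEPES buffer, pH 7.2. Probe or stimulus: labelled myosin peptide probe, 5 nM. Compound dosing: one concentration per compound. Timing: polarization read 5 min after assay mix addition, stable 5–60 min. Benchmarks: DMSO as neutral control, TFP as positive control.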
Numbers without * were called inactive; ? = inconclusive; nt = not tested or not shown.

SMILES | PfHsp90 yeast 2 | Cneo AK release | Ecoli rRNA inh | MLL AF4-AF9 inh | DENV2 CPE | S100A4 MyoIIA
COc1ccc(-c2cc(C(F)(F)F)nc(SCc3cccc(C(=O)O)c3)n2)cc1 | 1 | 11 | -43* | 10 | -3 | -2
COc1ccc(S(=O)(=O)N(C)C[C@H]2Oc3ccc(NC(=O)CCCCCC(=O)Nc4ccccc4N)cc3C(=O)N([C@H](C)CO)C[C@@H]2C)cc1 | nt | nt | -3 | -2 | -2 | 3
CN(C)CC(=O)N[C@@H]1CC[C@H](CCn2cc(C3CC3)nn2)O[C@H]1CO | nt | 0 | 1 | -1 | 13 | -16
COc1ccc(CCN(C)Cc2c(O)ccc3cc(Br)ccc23)cc1OC | 21 | -1 | -27* | 11 | ? | -2
C[C@@H]1CN([C@H](C)CO)C(=O)c2cc(NC(=O)Nc3ccc(F)cc3)ccc2O[C@@H](C)CCCCO[C@@H]1CN(C)Cc1ccc2c(c1)OCO2 | nt | 3 | -17 | 4 | 23* | -2
Cc1ccc(S(=O)(=O)N(C)C[C@H]2OCCCC[C@H](C)Oc3ccc(NC(=O)NC4CCCCC4)cc3C(=O)N([C@H](C)CO)C[C@@H]2C)cc1 | nt | 51 | 0 | -8 | -5 | 2
CCN1/C(=C\c2ccc3cc(C)ccc3[n+]2CC)Sc2cc(C)c(C)cc21 | 94* | -6 | 9 | 5 | 0 | -39
CN(C)C(=O)c1ccc(-c2ccccc2[C@@H]2[C@@H](CO)N(C(=O)C3CCCC3)[C@H]2C#N)cc1 | nt | nt | 3 | -2 | 15 | 7
CC1(C)CC(=O)C=C(c2cccc(OC(=O)c3ccc(Br)cc3)c2)C1=O | nt | 8 | 2 | 8 | -2 | -4
CCc1nc2nc(C)c(NS(=O)(=O)c3cccs3)c(=O)n2[nH]1 | 21 | 2 | 4 | 0 | 5 | -1
O=C(C[C@@H]1CC[C@H]2[C@@H](COC[C@H](O)CN2Cc2ccccc2)O1)N[C@@H]1CCN(Cc2ccccc2)C1 | nt | -8 | 4 | 6 | 39* | -6
Cc1ccc(Cl)cc1N1CCN(CC(O)COC(C)C)CC1 (configuration not stated) | -18 | nt | -15 | nt | 33* | -1
C[C@@H]1CCCCO[C@H](CN(C)C(=O)Nc2ccc3c(c2)OCO3)[C@H](C)CN([C@H](C)CO)C(=O)c2cc(NC(=O)NC3CCCCC3)ccc2O1 | nt | 46 | 1 | nt | 41* | nt
Cc1c(F)cccc1NC(=O)CCC(=O)O | -4 | 0 | nt | nt | nt | nt
COc1cc(/C=N/N2CCN(c3ccc(Cl)cc3)CC2)cc(OC)c1OC(C)=O | -12 | 1 | 3 | 0 | 13 | -2
C[C@H]1CN([C@@H](C)CO)C(=O)c2cc(NS(=O)(=O)c3ccccc3)ccc2O[C@@H]1CN(C)S(=O)(=O)c1ccc(F)cc1 | nt | nt | -4 | nt | nt | nt
Cc1ccc(/C=N/NC(=O)c2ccc(-n3cnnn3)cc2)cc1 | 6 | 1 | 10 | 2 | 32* | -13
CCOc1cc(CNc2ccc(OC)cc2)cc(Br)c1OCC(=O)NC(C)(C)C | 8 | -2 | -25* | nt | nt | 1
CN1C(=O)c2cc(NC(=O)c3ccccc3)ccc2OC[C@@H]2O[C@@H](CC(=O)NCC3CC3)CC[C@H]21 | nt | -3 | 3 | -1 | -4 | 4
Cc1noc(C)c1NC(=O)Nc1cccc2c1O[C@H](CN(C)C(=O)Nc1cccc3ccccc13)[C@@H](C)CN([C@H](C)CO)C2=O | nt | 51 | 2 | 3 | -2 | 3
Cn1cnc(S(=O)(=O)N2CC[C@@H]3[C@H](CO)Nc4ccc(-c5ccc(F)cc5)cc4[C@@H]32)c1 | nt | -21 | -8 | 0 | 46* | 30
Cc1noc(C)c1S(=O)(=O)Nc1ccc2c(c1)C(=O)N([C@@H](C)CO)C[C@H](C)[C@@H](CN(C)C(=O)Nc1ccc(F)cc1)OCCCC[C@@H](C)O2 | nt | 2 | 0 | 0 | 0 | -19
CC(=O)c1sc2nsc(SCCN3CCOCC3)c2c1N | nt | 3 | nt | -1 | 1 | -1
C[C@@H]1CN([C@@H](C)CO)C(=O)c2cccc(NC(=O)Nc3ccccc3)c2O[C@H]1CN(C)S(=O)(=O)c1ccccc1 | nt | 1 | -1 | -1 | 40* | 0
COc1ccccc1NCC(=O)NNC(C)C(=O)Nc1cccc(Cl)c1 (configuration not stated) | 12 | 0 | -32* | 3 | -2 | 2
SMILES | PfHsp90 yeast 2 | Cneo AK release | Ecoli rRNA inh | MLL AF4-AF9 inh | DENV2 CPE | S100A4 MyoIIA
O=C(NOCc1ccccc1)c1coc(-c2ccccc2)n1 | -7 | -6 | -26* | -1 | -3 | -3
CCS(=O)(=O)N1CC2(C1)[C@@H](c1ccccc1)[C@H](CO)N2Cc1ccccn1 | nt | nt | 4 | -2 | 22* | 4
O=[N+]([O-])c1c(Nc2ccc(O)cc2)cc(Cl)c2nonc12 | -6 | 1 | -19 | 9 | 6 | 10
O=C(NCc1nnc(SCc2ccccc2)n1-c1ccccc1)C12CC3CC(CC(C3)C1)C2 | -19 | nt | -31* | -72 | 9 | -3
Cc1ccc(S(=O)(=O)N(C)CC(=O)Oc2ccc(-c3nnco3)cc2)cc1 | 0 | 0 | 2 | -9 | 126* | -2
CC(C)(C)[C@H]1C=C(C(=O)N2CCCCCCC2)O[C@@H](OCc2ccc(CO)cc2)C1 | nt | 6 | nt | -2 | 29* | 3
O=[N+]([O-])c1ccccc1S(=O)(=O)Nc1cccc(-c2ccc3nncn3n2)c1 | 7 | 1 | 0 | 0 | 65* | -23
c1ccc(COn2nnc3ccccc32)c(COn2nnc3ccccc32)c1 | -28 | -2 | -43* | 6 | 1 | -10
C=CCn1cccc(C(=O)Nc2ccc(C)cc2)c1=O | -17 | -4 | -6 | -2 | -6 | -3
CC(=O)N1[C@H](C(=O)NCCCN(C)C)[C@@H](CO)[C@@H]2Cn3c(ccc(-c4cccc(F)c4)c3=O)[C@@H]21 | nt | 6 | 1 | -1 | -3 | 101*
C[C@@H](NC(=O)[C@@H]1[C@@H](CO)[C@@H]2Cn3c(cccc3=O)[C@@H]2N1S(C)(=O)=O)c1ccccc1 | nt | 2 | 1 | -1 | -1 | 8
CCOc1ccc(C(C(=O)NCC2CCCO2)N(C(=O)c2snc(C(N)=O)c2N)c2ccc3c(c2)OCCO3)cc1 (configuration not stated) | -25 | 1 | 1 | 27* | -5 | 8
C[C@H](CO)N1C[C@H](C)[C@H](CN(C)Cc2ccccc2)Oc2cc(C#Cc3ccccn3)ccc2S1(=O)=O | nt | 99* | -7 | -1 | ? | 2

High-throughput results: PubChem, Broad Institute
